Results as given in ChEMBL document CHEMBL3351307, “Synthesis and structure-activity relationships of novel, potent, orally active hypoxia-inducible factor-1 inhibitors” (Bioorg Med Chem, 2014).
Calls of active or inactive are those of the source. The rule behind the calls is not given here.

Legend:
[1] = target: Hypoxia inducible factors; HIF-1-alpha, HIF-2-alpha (Homo sapiens, UniProt Q16665+Q99814); test: Inhibition of HIF1 signaling in human U251 cells expressing VEGF by VEGF promoter-driven PLAP reporter gene assay; assay type: cell-based; settings: u-251
Method in brief: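 U251/VEGF-PLAP reporter cells seeded at 4.0 × 10⁴ cells/well and incubated overnight before compounds were added. Compounds were dissolved in DMSO and diluted in culture medium, final DMSO ≤0.2% (v/v). Cells grown in DMEM with 10% FBS at 37 °C, 5% CO₂, under 21% O₂ (normoxia) or 2% O₂ (hypoxia).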

Mus musculus [2] = test: Suppression of HIF1alpha protein expression in BALB/cA mouse xenografted with human U251 cells at 6.25 to 12.5 mg/kg, po after 24 hrs by ELISA; assay type: functional, organism-based; settings: U-251
Method in brief: (§1)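 Female BALB/cA nu/nu mice bearing subcutaneous untransfected U251 tumors (~300 mm³) got a single oral dose at 10 mL/kg in DMSO/Tween-80 (35:65) diluted 5-fold with saline. Tumors harvested 24 h later, frozen in liquid nitrogen and fragmented, then lysed in Tris pH 7.5/NaCl/Triton X-100 buffer and centrifuged. HIF-1α measured by ELISA, normalized to BCA total protein, expressed as % of vehicle control. Mean of three animals.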

Mus musculus [3] = test: Toxicity in BALB/cA mouse xenografted with human U251 cells assessed as reduction in body weight at 12.5 mg/kg, po after 24 hrs; assay type: organism-based, U-251; parameters: dose 12.5 mg/kg, route oral; scale not given: the % may be the effect or the level left; settings: in vivo
Method in brief: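 Nude female BALB/cA mice bearing subcutaneous U251 tumors received one oral dose (10 mL/kg; DMSO/Tween-80 35:65 diluted 5-fold with saline). Body weight was compared with vehicle controls 24 h after dosing.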

Mus musculus [4] = test: Toxicity in BALB/cA mouse xenografted with human U251 cells assessed as reduction in body weight at 12.5 to 100 mg/kg, po dosed daily for 11 days; assay type: organism-based, U-251; parameters: dose 12.5-100 mg/kg, route oral; settings: in vivo, 264 h
Method in brief: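 Female BALB/cA nu/nu mice carried subcutaneous untransfected U251 tumors of about 300 mm³, 5 per group. Given oral doses at 10 mL/kg once daily for 11 days in DMSO/Tween-80 (35:65) diluted 5-fold in saline. Body weight was followed alongside tumor volume.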

Mus musculus [5] = test: Suppression of HIF1alpha protein expression in BALB/cA mouse xenografted with human U251 cells at 50 to 100 mg/kg, po after 24 hrs by ELISA; assay type: functional, organism-based; settings: U-251; method in brief: as §1
Mus musculus [6] = test: Suppression of HIF1alpha protein expression in BALB/cA mouse xenografted with human U251 cells at 12.5 mg/kg, po after 3 hrs by ELISA; assay type: functional, organism-based; parameters: dose 12.5 mg/kg; settings: U-251
Method in brief: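 Single oral dose given to female nude BALB/cA mice with subcutaneous U251 xenografts. Tumors collected at 3, 12, 16 and 24 h after dosing. HIF-1α in total tumor extracts measured by ELISA and normalized to total protein. Mean ± SD reported.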

Mus musculus [7] = test: Suppression of HIF1alpha mRNA expression in BALB/cA mouse xenografted with human U251 cells at 50 to 100 mg/kg, po after 24 hrs; assay type: functional, organism-based; settings: U-251
Mus musculus [8] = test: Toxicity in BALB/cA mouse xenografted with human U251 cells assessed as mouse survival at 50 mg/kg/day, po; assay type: organism-based, U-251; parameters: route oral; settings: in vivo
Method in brief: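 Survival model: untransfected U251 cells implanted intracranially in athymic mice. Oral dosing once daily for about 50 days. Dose formulated in DMSO/Tween-80 (35:65) and diluted 5-fold with saline immediately before administration.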

U-251 [9] = test: Antitumor activity against human U251 cells xenografted in BALB/cA mouse assessed as delay in tumor growth at 12.5 to 100 mg/kg, po dosed daily for 11 days; assay type: functional, organism-based
Method in brief: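 Untransfected U251 cells injected subcutaneously into flank or hind leg of female BALB/cA nu/nu mice and grown to about 300 mm³. Mice stratified into groups of 5 with similar mean tumor volume. Dosed orally at 10 mL/kg once daily for 11 days. Vehicle was DMSO/Tween-80 (35:65) diluted 5-fold with saline just before dosing. Tumor volume (length × diameter²/2) measured twice weekly and expressed relative to pretreatment size.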

U-251 [10] = test: Suppression of hypoxia-induced HIF1alpha protein expression in human U251 cells at 0.0001 to 1 uM incubated for 6 hrs by ELISA method; assay type: functional, cell-based
Method in brief: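 Untransfected U251 cells at 4 × 10⁴ cells/well were exposed to compound for 6 h under hypoxia (2% O₂), with normoxia (21% O₂) as comparison. Cells were lysed in Tris/NaCl/Triton buffer, lysate diluted fivefold in PBS with 1% BSA, and HIF-1α quantified by ELISA. Mean of two wells.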

U-251 [11] = test: Suppression of HIF1alpha mRNA expression in human U251 cells; assay type: functional, cell-based
U-251 [12] = test: Suppression of hypoxia-induced HIF1alpha protein expression in human U251 cells at 0.0001 to 1 uM incubated for 6 hrs in presence of 25 uM proteasome inhibitor MG132 by ELISA method; assay type: functional, cell-based
Method in brief: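 Untransfected U251 cells (4 × 10⁴/well) were incubated with graded compound concentrations for 6 h under 21% O₂, 2% O₂, or 2% O₂ with 25 µM MG132. Lysates were diluted fivefold in PBS/1% BSA and HIF-1α measured by ELISA. Mean of two wells.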

U-251 [13] = test: Suppression of deferoxamine-induced HIF1alpha protein expression in human U251 cells at 0.0001 to 1 uM incubated for 6 hrs by ELISA method; assay type: functional, cell-based
Method in brief: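 Untransfected U251 cells at 4 × 10⁴ cells/well were treated for 6 h with a range of compound concentrations. Conditions were 21% O₂, 2% O₂, or 21% O₂ plus 100 µM deferoxamine. Cells were lysed, lysate diluted fivefold in PBS/1% BSA, and HIF-1α measured by total HIF-1α ELISA. Mean of two wells.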

SMILES | IC50 [1] [nM] | other results
O=C(Nc1ccc(CN2CCOCC2)cc1)c1ccc(I)cc1 | 2500 | 
COCCOCc1ccc(CN2CCN(Cc3ccc(C(=O)Nc4ccc(C#CC56CC7CC(CC(C7)C5)C6)cc4)cc3)[C@@H](C)C2)cn1 | 0.47 | inhibition (Mus musculus [2]): Active; Activity (Mus musculus [3]): 92%
C[C@H]1CN(Cc2cccnc2)CCN1Cc1ccc(C(=O)Nc2ccc(C(F)(F)F)cc2)cc1 | 3.3 | 
O=C(Nc1ccc(I)cc1)c1ccc(CN2CCOCC2)cc1 | 560 | 
O=C(Nc1ccc(C(F)(F)F)cc1)c1ccccc1CN1CCOCC1 | > 10000 | 
COCc1ccc(CN2CCN(Cc3ccc(C(=O)Nc4ccc(C#CC56CC7CC(CC(C7)C5)C6)cc4)cc3)[C@@H](C)C2)cn1 | 1.1 | 
O=C(Nc1cccc(I)c1)c1ccc(CN2CCOCC2)cc1 | 2200 | 
O=C(Nc1ccc(C#CC23CC4CC(CC(C4)C2)C3)cc1)c1ccc(CN2CCN(Cc3cccnc3)CC2)cc1 | 0.97 | 
FC(F)(F)c1ccc(/C=C/c2ccc(CN3CCOCC3)cc2)cc1 | 880 | 
C[C@H]1CN(Cc2cccnc2)CCN1Cc1ccc(C(=O)Nc2ccc(C#CC34CC5CC(CC(C5)C3)C4)cc2)cc1 | 2.6 | 
O=C(Nc1ccc(C(F)(F)F)cc1)c1ccc(CN2CCN(Cc3cccnc3)CC2)cc1 | 14 | 
O=C(Nc1ccc(C(F)(F)F)cc1)c1ccc(CN2CCN(Cc3ccccc3)CC2)cc1 | 13 | 
Nc1ncccc1C(=O)N1CCN(Cc2ccc(C(=O)Nc3ccc(C#Cc4ccccc4)cc3)cc2)CC1 | 21 | Activity (Mus musculus [4]): Non-toxic; inhibition (Mus musculus [5]): Active; inhibition (Mus musculus [6]): Active; inhibition (Mus musculus [7]): inactive; Survival (Mus musculus [8]): 50 days; TGI (U-251 [9]): Active
O=C(Nc1ccc(C(F)(F)F)cc1)c1ccc(CN2CCOCC2)cc1 | 280 | 
O=C(Nc1ccc(C#CC2(O)CCCCC2)cc1)c1ccc(CN2CCN(Cc3cccnc3)CC2)cc1 | > 200 | 
O=C(Nc1ccc(C(F)(F)F)cc1)c1cccc(CN2CCOCC2)c1 | > 10000 | 
Nc1ncccc1C(=O)N1CCN(Cc2ccc(C(=O)Nc3ccc(C#CC45CC6CC(CC(C6)C4)C5)cc3)cc2)CC1 | 5.8 | 
Ic1ccc(NCc2ccc(CN3CCOCC3)cc2)cc1 | 2500 | 

SMILES | IC50 [1] [nM] | other results
O=C(Nc1ccc(C#CC2CCCCC2)cc1)c1ccc(CN2CCN(Cc3cccnc3)CC2)cc1 | 3.1 | 
C[C@@H]1CN(Cc2cccnc2)CCN1Cc1ccc(C(=O)Nc2ccc(C(F)(F)F)cc2)cc1 | 13 | 
O=C(Nc1ccc(C(F)(F)F)cn1)c1ccc(CN2CCOCC2)cc1 | 4000 | 
O=C(Nc1ccc(C#Cc2cccnc2)cc1)c1ccc(CN2CCN(Cc3cccnc3)CC2)cc1 | 34 | 
O=C(Nc1ccc(C(F)(F)F)cc1)c1ccc(CN2CCOCC2)s1 | 1600 | 
C[C@H]1CN(Cc2ccc(C(=O)Nc3ccc(C(F)(F)F)cc3)cc2)CCN1Cc1cccnc1 | 35 | 
O=C(Nc1ccc(C(F)(F)F)cc1)c1ccc(CN2CCN(Cc3ccncc3)CC2)cc1 | 7.9 | 
O=C(Nc1ccc(C(F)(F)F)cc1)c1ccc(CN2CCOCC2)nc1 | 4500 | 
COc1ccc(NC(=O)c2ccc(CN3CCOCC3)cc2)cc1 | 13900 | 
O=C(Nc1ccc(C#Cc2ccccc2)cc1)c1ccc(CN2CCN(Cc3cccnc3)CC2)cc1 | 7.9 | inhibition (Mus musculus [5]): Active; inhibition (U-251 [10]): Active; inhibition (U-251 [11]): inactive; inhibition (U-251 [12]): inactive; inhibition (U-251 [13]): inactive; inhibition (Mus musculus [7]): inactive
O=C(Nc1ccccc1I)c1ccc(CN2CCOCC2)cc1 | > 20000 | 
C[C@@H]1CN(Cc2ccc(C(=O)Nc3ccc(C(F)(F)F)cc3)cc2)CCN1Cc1cccnc1 | 30 | 
CN(CCN(C)Cc1cccnc1)Cc1ccc(C(=O)Nc2ccc(C(F)(F)F)cc2)cc1 | 120 | 
CN(C(=O)c1ccc(CN2CCOCC2)cc1)c1ccc(I)cc1.Cl | 2200 | 
O=C(Nc1ccc(C(F)(F)F)cc1)c1ccc(CN2CCOCC2)cn1 | 230 | 
O=C(Nc1ccccc1)c1ccc(CN2CCOCC2)cc1 | 5400 | 
O=C(Nc1ccc(C(F)(F)F)cc1)c1ccc(CC2CCN(Cc3ccncc3)CC2)cc1 | 110 | 
